According to publication PMC3149718 (Molecular and cellular biochemistry, 2011):
Substitutions are numbered along the chain they refer to.

Columns and labels:
[1] = molecular target: T1, 89-residue L-CPTI C-terminal peptide, W391A mutant (Rattus norvegicus, UniProt P32198, W391A); test: Direct binding of fluorescent cis-parinaroyl-CoA
T1 sequence (P32198 381-469 W391A): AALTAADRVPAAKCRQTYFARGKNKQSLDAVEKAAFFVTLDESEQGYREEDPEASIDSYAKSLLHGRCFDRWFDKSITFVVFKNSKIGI

[2] = molecular target: T1, 89-residue L-CPTI C-terminal peptide, W391A mutant; test: FRET from CPTI aromatic amino acids to bound cis-parinaroyl-CoA; format: binding
Summary of the method: (§1)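 Peptide (0.1 µM in PBS, pH 7.4) was titrated with cis-parinaroyl-CoA at 24°C (0–1000 nM in methods; 0–250 nM in legend), with excitation at 280 nm and a 300–450 nm scan. Spectra were background-corrected and each averaged from 5 replicates. […] Distance was obtained by the Förster equation. Values are mean ± SE, n=5.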

[3] = molecular target: T2, 89-residue L-CPTI C-terminal peptide, wild-type (WT) (Rattus norvegicus, UniProt P32198); test: as above; format: binding
T2 sequence (P32198 381-469): T1 sequence (P32198 381-469 W391A) with A11W
Summary of the method: as §1

[4] = molecular target: T3, 89-residue L-CPTI C-terminal peptide, W452A mutant (Rattus norvegicus, UniProt P32198, W452A); test: Direct binding of fluorescent cis-parinaroyl-CoA
T3 sequence (P32198 381-469 W452A): T1 sequence (P32198 381-469 W391A) with A11W, W72A

[5] = molecular target: T3, 89-residue L-CPTI C-terminal peptide, W452A mutant; test: FRET from CPTI aromatic amino acids to bound cis-parinaroyl-CoA; format: binding
Summary of the method: as §1

[6] = molecular target: T1, 89-residue L-CPTI C-terminal peptide, W391A mutant; test: Quenching of intrinsic aromatic amino acid fluorescence by palmitoyl-CoA; format: binding; conditions: read-out: Quenching Kd, quenching of aromatic amino acid fluorescence of 0.1 µM W391A peptide
[7] = molecular target: T2, 89-residue L-CPTI C-terminal peptide, wild-type (WT); test: Displacement of bound cis-parinaroyl-CoA by palmitoyl-CoA; format: binding; conditions: palmitoyl-CoA 0–150nM
Summary of the method: (§2)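 Purified 89-residue peptide (0.1 µM in PBS, pH 7.4) was preincubated with 50 nM cis-parinaroyl-CoA for 5 min at 24°C. It was then titrated with palmitoyl-CoA (0–150 nM stated for WT). Excitation was 310 nm and emission was read at 426 nm. Displacement was taken from the fall in fluorescence and plotted as percent change, and Ki was then calculated.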

[8] = molecular target: T3, 89-residue L-CPTI C-terminal peptide, W452A mutant; test: Quenching of intrinsic aromatic amino acid fluorescence by palmitoyl-CoA; format: binding; conditions: read-out: Quenching Kd, quenching of aromatic amino acid fluorescence of 0.1 µM W452A peptide
[9] = molecular target: T3, 89-residue L-CPTI C-terminal peptide, W452A mutant; test: Displacement of bound cis-parinaroyl-CoA by palmitoyl-CoA; format: binding; conditions: mutant peptides (W452A), range given for both mutants
Summary of the method: as §2

[10] = molecular target: T1, 89-residue L-CPTI C-terminal peptide, W391A mutant; test: as above; format: binding; conditions: mutant peptides (W391A), range given for both mutants
Summary of the method: as §2

| SMILES | binding affinity weaker than WT ([1]; mutant (W391A) versus WT, range given for both mutants) | Kd ([1]; read-out: Cpn-CoA Kd, W391A peptide 0.1 µM, PBS pH 7.4, 24°C, direct fluorescence) [nM] | Donor Emission R (intermolecular distance) ([2]; from donor (W391A) quenching) [Å] | Kd ([2]; read-out: Donor Emission Kd, from decrease in donor (W391A) fluorescence) [nM] | intermolecular distance determined from the increased acceptor fluorescence ([3]; CPTI WT, acceptor (cis-parinaroyl-CoA) fluorescence) [Å] | Donor Emission R (intermolecular distance) ([3]; from donor (CPTI WT) quenching, Förster equation) [Å] | Kd ([3]; read-out: Donor Emission Kd, from decrease in donor (CPTI WT) fluorescence) [nM] | binding affinity weaker than WT ([4]; mutant (W452A) versus WT, range given for both mutants) | Kd ([4]; read-out: Cpn-CoA Kd, W452A peptide 0.1 µM, PBS pH 7.4, 24°C, direct fluorescence) [nM] | Donor Emission R (intermolecular distance) ([5]; from donor (W452A) quenching) [Å] | Kd ([5]; read-out: Donor Emission Kd, from decrease in donor (W452A) fluorescence) [nM] | Kd [6] [nM] | displacement of cis-parinaroyl-CoA [7] | Kd [8] [nM] | cis-parinaroyl-CoA displacement [9] | cis-parinaroyl-CoA displacement [10] |
| --- | --- | --- | --- | --- | --- | --- | --- | --- | --- | --- | --- | --- | --- | --- | --- | --- |
| CC/C=C/C=C\C=C/C=C/CCCCCCCC(=O)SCCNC(=O)CCNC(=O)[C@H](O)C(C)(C)COP(=O)(O)OP(=O)(O)OC[C@H]1O[C@@H](n2cnc3c(N)ncnc32)[C@H](O)[C@@H]1OP(=O)(O)O (relative stereo) [cis-parinaroyl-CoA] | 5–7 fold | 52 ± 8 | 23.9 ± 0.6 | 88 ± 9 | 38±1 | 28 ± 1 | 35 ± 10 | 5–7 fold | 67 ± 10 | 24.3 ± 0.6 | 51 ± 5 |  |  |  |  |  |
| CCCCCCCCCCCCCCCC(=O)SCCNC(=O)CCNC(=O)[C@H](O)C(C)(C)COP(=O)(O)OP(=O)(O)OC[C@H]1O[C@@H](n2cnc3c(N)ncnc32)[C@H](O)[C@@H]1OP(=O)(O)O [palmitoyl-CoA] |  |  |  |  |  |  |  |  |  |  |  | 9 ± 1 | approximately 70% | 16 ± 2 | 50–60% | 50–60% |
